From ChEMBL document CHEMBL1123005, “1-Azacycloalkyl-1,4-benzodiazepin-2-ones with antianxiety-antidepressant actions” (J Med Chem, 1985) come the findings set out here.

As a reminder, the ED50 is the dose that gives a 50% effect, or the effect in half of the subjects. As usually defined, the inhibition in vivo is how much of the control response was suppressed. Read a low inhibition in vivo as a response near the control. For orientation: LD50 means the dose at which mortality reaches 50%. A higher LD50 goes with a less toxic substance. The term IC50 denotes the concentration that gives 50% inhibition.

Series [1] deals with Mus musculus. Put plainly: Effective dose against tetrabenazine induced ptosis in mice administered orally. The conditions noted are these: po. Format: functional. The method in brief:
(§1)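 Male DS mice, 20-27 g, groups of five. Compound given po or sc in saline or gum arabic at 0.1 mL/10 g. Tetrabenazine 50 mg/kg sc given 1, 4 or 24 h later. Ptosis scored 1-4 at 1 h after TBZ, with ridit transformation. Dose for 50% prevention by regression.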

For series [2], the system named is Rattus norvegicus. Put plainly: Percent inhibition was evaluated by their anticonflict effect in rats when administered through oral route at 8 mg/kg. Format: functional. The method in brief:
(§2)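 Wistar rats in groups of 5-8, Geller-Seifter conflict procedure. Rats trained to lever-press for food on a variable-interval 60-s schedule. Oral dosing. A dose counted positive when shocks exceeded 12 or shock ratio exceeded 4 over four consecutive tone periods. ED50 with 95% limits by probit.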

Series [3] concerns Mus musculus. The series can be described thus: Effective dose against pentylenetetrazole intoxicity in mice administered orally. Format: functional.
For series [4], the system named is Mus musculus. The series can be described thus: Effective dose against tetrabenazine induced ptosis in mice administered subcutaneously. Format: functional. The settings on record: sc. Put shortly:
as §1

The target of series [5] is GABA-A receptor; anion channel (Rattus norvegicus) (UniProt O09028+P15431+P18506+P18508+P19969+P20236+P23574+P23576+P28471+P28473+P30191+P62813+P63079+P63138+Q91ZM7+Q9ES14). Put plainly: Binding constant was determined by displacing potential to [3H]-diazepam binding in cerebral cortex homogenates of rat. Format: tissue-based. Put shortly: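 Wistar rat cerebral cortex homogenate incubated with compound and 2 nM [3H]diazepam at 0 °C for 60 min. Bound label trapped on glass filters and counted by scintillation. Ki = IC50/(1 + L/Kd).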

The test system of series [6] is Rattus norvegicus. Put plainly: Percent anticonflict effect in rats when administered through oral route at 16 mg/kg. Format: functional. Put shortly:
as §2

Series [7] has as its system Mus musculus. Put plainly: Effective dose against tetrabenazine induced ptosis in mice administered orally. The series is classed as functional. Put shortly: as §1
The subject of series [8] is Mus musculus. Put plainly: Effective dose against pentylenetetrazole intoxicity in mice administered orally; NE = no effect at dose 50 mg/kg. Set-up: dose 50 mg/kg. Format: functional, organism-based.
Series [9] in a line: Acute toxicity was measured in mice after peroral administration (1293-1506). Format: organism-based. The settings on record: mouse, in vivo, po. Put shortly: (§3)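 Male DS mice, 20-26 g, given compound orally; mortality checked the day after treatment in groups of 10. LD50 by probit method, or by up-and-down method of Brownlee et al. (n = 5) where estimated.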
Series [10] is filed under the species Rattus norvegicus. The series can be described thus: Inhibitory activity against uptake of [3H]norepinephrine into rat brain synaptosomes. Format: functional. Put shortly:
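P2 synaptosomes from male Wistar rat cerebral cortex incubated with [3H]norepinephrine at 37 °C for 20 min, with compound at 5-6 concentrations. Stopped by Krebs-Henseleit dilution and glass-fibre filtration, then scintillation counting. IC50 taken as the concentration giving 50% uptake inhibition.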

Series [11] has as its system Mus musculus. Put plainly: Effective dose against pentylenetetrazole intoxicity in mice administered through subcutaneous route; NE = no effect at 10 mg/kg. Format: functional, organism-based. More on the design: dose 10 mg/kg.
Series [12] has as its system Rattus norvegicus. Put plainly: Effective dose was evaluated by their anticonflict effect in rats when administered through oral route. Format: functional. Put shortly:
as §2

Series [13] has as its system Rattus norvegicus. Put plainly: Percent inhibition was evaluated by their anticonflict effect in rats when administered through oral route at 32 mg/kg. The series is classed as functional. The method in brief: as §2
Series [14] relates to Mus musculus. The series can be described thus: Percent inhibition against pentylenetetrazole intoxicity in mice administered orally at 50 mg/kg. The conditions noted are these: route oral. Format: functional.
Series [15] has as its system Mus musculus. Put plainly: Effective dose against pentylenetetrazole intoxicity in mice administered through subcutaneous route. Format: functional. The conditions noted are these: sc.
In series [16] the test system is Mus musculus. Put plainly: Effective dose against tetrabenazine induced ptosis in mice administered subcutaneously at 50 mg/kg. Format: functional. The settings on record: sc, route subcutaneous. The method in brief:
as §1

Series [17] deals with Mus musculus. Put plainly: Effective dose against pentylenetetrazole intoxicity in mice administered subcutaneously at 20 mg/kg. Format: functional. The settings on record: sc, route subcutaneous.
The subject of series [18] is Mus musculus. Put plainly: Percent Inhibition against pentylenetetrazole intoxicity in mice administered orally at 50 mg/kg. The series is classed as functional. The settings on record: route oral.
Series [19] in a line: Acute toxicity was measured in mice after peroral administration (1306-1666). The series is classed as organism-based. The conditions noted are these: mouse, in vivo, po. The method in brief: as §3
Series [20] in a line: Acute toxicity was measured in mice after peroral administration. The series is classed as organism-based. The settings on record: mouse, in vivo, po. Put shortly:
as §3

Series [21] deals with Mus musculus. The series can be described thus: Effective dose against pentylenetetrazole intoxicity in mice administered orally; NE = no effect at 200 mg/kg. Format: functional, organism-based. Set-up: dose 200 mg/kg.
Series [22] has as its system Rattus norvegicus. The series can be described thus: Percent inhibition against anticonflict effect in rats when administered through oral route; at 32 mg/kg. The series is classed as functional. Put shortly:
as §2

The nature of series [23]: Acute toxicity was measured in mice after peroral administration (805-1213). Format: organism-based. The conditions noted are these: mouse, in vivo, po. The method in brief: as §3
Series [24] relates to Mus musculus. Put plainly: Effective dose against tetrabenazine induced ptosis in mice administered through subcutaneous route. The conditions noted are these: sc. The series is classed as functional. Put shortly: as §1
The test system of series [25] is Mus musculus. The series can be described thus: Effective dose against pentylenetetrazole intoxicity in mice administered subcutaneously; NE = not effective at dose 10 mg/kg. The series is classed as functional, organism-based. More on the design: dose 10 mg/kg.
Series [26] has as its system Mus musculus. Put plainly: Effective dose against pentylenetetrazole intoxicity in mice administered orally;NE = no effect at 50 mg/kg. Format: functional, organism-based. More on the design: dose 50 mg/kg.
In series [27] the test system is Mus musculus. Put plainly: Percent inhibition against tetrabenazine induced ptosis in mice administered subcutaneously 50 mg/kg. The settings on record: sc, route subcutaneous. The series is classed as functional. The method in brief: as §1
Series [28] concerns Mus musculus. Put plainly: Effective dose against pentylenetetrazole intoxicity in mice administered through subcutaneous route;NE = no effect at 10 mg/kg. The series is classed as functional, organism-based. Set-up: dose 10 mg/kg.
[29] abbreviates: Mus musculus, po, read-out: ED50.

The source made the active and inactive calls. The calls are words filed in the database; no cut-off is given here.

Take `O=C1CN=C(c2ccccc2F)c2cc(Cl)ccc2N1C1CCNC1` (centres undefined): the ED50 is 0.4 mg/kg in the series with Mus musculus [1], 20.1 mg/kg in the series with Mus musculus [3] (setting [29]) and 28.9 mg/kg with Mus musculus [4]. The inhibition in vivo at 8 mg/kg in the series with Rattus norvegicus [2] stood at 60%. The same molecule displayed a K2 in series [5] of 0.73 µM.
For the molecule `CN1CCC(N2C(=O)CN=C(c3ccccc3)c3cc(F)ccc32)CC1`, the values for the ED50 with Mus musculus [3], in the series on Mus musculus [3] (setting [29]) and in the series on Mus musculus [7] (setting [29]) were 25.79 mg/kg, 30 mg/kg and 1.41 mg/kg, respectively. In addition, testing at 16 mg/kg in the series on Rattus norvegicus [6] gave an inhibition in vivo of 20%. Also, the K2 in [5] was 2.42 µM.
`O=C1CN=C(c2ccccc2)c2cc(Cl)ccc2N1C1CCNCC1`: the ED50 result in the series with Mus musculus [8] and in the series with Mus musculus [11] was “inactive” in each case. Besides, the 50% lethal dose (LD50) in series [9] is 1390 mg/kg. This molecule came in with an IC50 in the series listed under Rattus norvegicus [10] of 172 nM. Besides, the ED50 with Mus musculus [3] (setting [29]) amounted to 36.5 mg/kg; in the series on Mus musculus [4] it was 0.172 mg/kg; in the series with Rattus norvegicus [12] it was 11.8 mg/kg; with Mus musculus [7], 0.48 mg/kg; in the series with Mus musculus [7] (setting [29]), 0.48 mg/kg. Besides, the K2 in series [5] amounted to 0.35 µM.
Molecule `O=C1CN=C(c2ccccc2)c2cc(F)ccc2N1C1CCNCC1` came in with an inhibition in vivo at 32 mg/kg in the series on Rattus norvegicus [13] of 60%. The inhibition in vivo at 50 mg/kg in the series on Mus musculus [14] stood at 12.5%. The molecule also came in with an IC50 in the series filed under Rattus norvegicus [10] of 59 nM. Besides, in [5], the K2 was 2 µM. In addition, the ED50 with Mus musculus [7] (setting [29]) was determined as 0.39 mg/kg.
In the case of `CN1CCC(N2C(=O)CN=C(c3ccccc3Cl)c3cc(Cl)ccc32)CC1`, the IC50 in the series listed under Rattus norvegicus [10] stood at 39900 nM. For the same molecule, the median effective dose (ED50) in the series on Mus musculus [3] (setting [29]) was determined as 3.24 mg/kg; in the series with Mus musculus [15], 1.69 mg/kg; in the series with Mus musculus [7] (setting [29]), 26.1 mg/kg. Moreover, in the series with Mus musculus [16], the inhibition in vivo at 50 mg/kg came to 23%. This molecule yielded a K2 in series [5] of 0.021 µM.
In the series with Mus musculus [17], `CN1CCC(N2C(=O)CN=C(c3ccccc3)c3cc(Cl)ccc32)CC1` returned an inhibition in vivo at 20 mg/kg of 50%. Besides, the 50% effective dose (ED50) was found to be 29.9 mg/kg with Mus musculus [3] (setting [29]); 0.85 mg/kg with Mus musculus [4]; 8.4 mg/kg in the series with Rattus norvegicus [12]; 0.74 mg/kg with Mus musculus [7]; 0.58 mg/kg with Mus musculus [7] (setting [29]).
In the series on Mus musculus [4], `CN1CCC(N2C(=O)CN=C(c3ccccc3F)c3ccccc32)CC1` displayed an ED50 of 0.21 mg/kg. The same molecule returned an inhibition in vivo at 50 mg/kg in the series on Mus musculus [18] of 37.5%. Also, the K2 in series [5] was 0.2 µM.
The molecule `O=C1CN=C(c2ccccc2F)c2cc(Cl)ccc2N1C1CCNCC1` had an IC50 in the series listed under Rattus norvegicus [10] of 118 nM. Also, the ED50 in the series with Mus musculus [3] is 11.39 mg/kg; in the series on Mus musculus [3] (setting [29]) it was 14.2 mg/kg; in the series on Mus musculus [4] it was 0.08 mg/kg; in the series with Rattus norvegicus [12], 6.51 mg/kg; in the series with Mus musculus [7], 0.67 mg/kg; with Mus musculus [7] (setting [29]) it was 0.76 mg/kg. The molecule further displayed an LD50 in [19] of 1480 mg/kg. In series [5], this molecule displayed a K2 of 0.036 µM.
`O=C1CN=C(c2ccccc2)c2ccccc2N1C1CCNCC1`: the LD50 in series [20] worked out at 1240 mg/kg. Moreover, the ED50 result in the series on Mus musculus [21] and in the series on Mus musculus [11] was “inactive” each time. In the series filed under Rattus norvegicus [10], this molecule displayed an IC50 of 29 nM. The ED50 with Mus musculus [4] was found to be 0.06 mg/kg; in the series on Mus musculus [7] (setting [29]), 0.26 mg/kg. In series [5], this molecule registered a K2 of 1.3 µM. The same molecule displayed an inhibition in vivo at 32 mg/kg in the series with Rattus norvegicus [22] of 20%.
Molecule `O=C1CN=C(c2ccccc2F)c2cc(F)ccc2N1C1CCNCC1` displayed an inhibition in vivo at 32 mg/kg with Rattus norvegicus [13] of 50%. In series [23], this molecule registered an LD50 of 939 mg/kg. Also, in the series filed under Rattus norvegicus [10], the IC50 came to 79 nM. For the same molecule, the ED50 stood at 27.55 mg/kg in the series with Mus musculus [3], 32.1 mg/kg in the series with Mus musculus [3] (setting [29]) and 0.38 mg/kg with Mus musculus [7] (setting [29]). Besides, the K2 in series [5] came to 0.15 µM.
`CCOC(=O)N1CCC(N2C(=O)CN=C(c3ccccc3)c3ccccc32)CC1`: in series [5], the K2 came to 2.3 µM. Further, the median effective dose (ED50) in the series with Mus musculus [24] came out at 0.65 mg/kg. Further, the ED50 entry in the series on Mus musculus [25] was “inactive”.
Consider `CN1CCC(N2C(=O)CN=C(c3ccccc3F)c3cc(Cl)c(Cl)cc32)CC1`, for which the ED50 entry in the series with Mus musculus [11] and with Mus musculus [26] was “inactive” each time. The molecule further yielded an inhibition in vivo at 50 mg/kg in the series with Mus musculus [27] of 64%. This molecule also displayed a K2 in series [5] of 0.8 µM.
Turning to `CN1CCC(N2C(=O)CN=C(c3cccc(Cl)c3)c3cc(Cl)ccc32)CC1`, in the series with Mus musculus [4], it took a dose of 19.3 mg/kg to reach the 50% effect level (ED50). Moreover, the ED50 entry in the series with Mus musculus [28] is “inactive”. For the same molecule, the K2 in [5] turned out to be 23 µM.
